Source: PubChem BioAssay AID2292 (The Scripps Research Institute Molecular Screening Center, 2010)
The list shows a part of the results. Unmarked numbers belong to inactive results. The source made the active and inactive calls.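 How the source made its calls: active means mean inhibition across replicates above a set limit taken from the earlier primary screen (cut at about 28% in these data); inactive means the rest.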

System: Epstein-Barr virus nuclear antigen 1 (EBNA-1) DNA-binding domain, Human herpesvirus 4
Assay: EBNA-1 DNA-binding inhibitors, retest, confirmation, biochemical, fluorescence polarization, triplicate (AID 2292);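 further: plate controls were EBNA-1 protein with DMSO for no effect and wells lacking EBNA-1 for full effect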
Conditions: Recombinant EBNA-1 DBD, Cy5-DNA fluorescence polarization; at 14.8 µM; stronger effect = higher value
In short: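 Test system: E. coli-made EBNA-1 DBD, residues 448-610. Compound dosing: one dose, 14.8 µM. Reagent: 10 nM Cy5 DNA hairpin. Detection: fluorescence polarization, excitation 620 nm, emission 688 nm. Repeats: each compound tested in triplicate. Schedule: Protein-probe premix 30 min, compound exposure 1 h, room temperature. Medium: Tris-NaCl buffer, pH 7.4.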

Compound | inhibition
Nc1ccc(S(=O)(=O)Nc2nccc(/C=C/c3ccc(Br)s3)n2)cc1 | 8.99%
Cc1cccc(NC(=O)Cn2c(=O)n(Cc3ccccc3)c(=O)c3c(C)c(C)sc32)c1 | 5.76%
N#Cc1nc(N)nc(N(c2ccccc2)c2ccccc2)n1 | -5.35%
Cc1ccc(-c2nn(-c3ccccc3)cc2/C=C2\SC(=S)N(CCCCCC(=O)O)C2=O)o1 | 16.8%
O=C(COc1ccc(/C=N/NC(=O)c2ccc(O)cc2)cc1)Nc1ccc([N+](=O)[O-])cc1 | 51.1% (active)
CCOc1ccc(OCC)c(NC(=O)C(NS(=O)(=O)c2ccc3c(c2)oc(=O)n3C)C(C)C)c1 (stereo unspecified) | 62.8% (active)
CCOc1ccc(NC(=O)c2ccc(NC(=O)COC(=O)c3ccc(NC(=O)CC#N)cc3)cc2)cc1 | 3.81%
COc1ccc(-c2nonc2NC(=O)c2oc3ccc(F)cc3c2C)cc1OC | 58.1% (active)
COc1ccc(-c2ccc(Nc3ccc(S(=O)(=O)N4CCCC4)cc3)nn2)cc1OC | -1.8%
CC(=O)Nc1ccc(S(=O)(=O)NCC(=O)OCc2cc(=O)oc3ccc4ccccc4c23)cc1 | 5.47%
Cc1ccc(C(=O)NNC(=O)c2cc3cc4ccccc4nc3s2)cc1 | 29.3% (active)
Cc1ccc(O)c(/C=N/NC(=O)COc2ccc3c(C)cc(=O)oc3c2)c1 | -12.4%
O=C(CCCn1c(SCC(=O)c2ccc(F)cc2)nc2ccccc2c1=O)NCc1ccco1 | 16.5%
COc1ccc(C(=O)CSc2nnc(NC(=O)C3CC(=O)N(c4cccc(OC)c4)C3)s2)cc1 (stereo unspecified) | 52.3% (active)
C/C(=N\N=C(N)N)c1ccc(Cl)cc1 | 2.77%
CCOc1cccc(NC(=O)Cn2nc(-c3ccc4c(c3)OCCO4)ccc2=O)c1 | 64.7% (active)
COC(=O)C1=CN(Cc2ccc(OC)cc2)C=C(C(=O)OC)C1c1ccc(O)c(OC)c1 | 37.1% (active)
COC(=O)CSc1nc(C)c2ccc(OC)cc2n1 | -0.23%

Compound | inhibition
CCOc1[nH]n(-c2ccc(Cl)cc2)c(=O)c1C=Nc1ccc(O)cc1 | -11.1%
N#Cc1ccc(N2Cc3ccccc3/C2=N/C(=O)Nc2ccc(Cl)cc2)cc1 | 67.7% (active)
COc1ccc(CNc2nc3c(c(=O)[nH]c(=O)n3C)n2Cc2ccccc2)cc1 | 7.27%
Nc1nnc(SCC(=O)Nc2ccc3nc(SCC(=O)Nc4ccccc4)sc3c2)s1 | 24.9%
COc1ccc(C)cc1NC(=O)NCc1ccccn1 | -7.1%
COc1ccc(C(=O)Nc2cccc(NC(=O)c3ccc(OC)cc3OC)n2)c(OC)c1 | 31.9% (active)
O=C(Nc1cccc(NC(=O)c2ccc(Br)cc2)c1)c1ccccc1 | 20.8%
CCc1nccn1S(=O)(=O)c1cccc([N+](=O)[O-])c1 | 1.11%
CCOc1ccc(C(=O)NC(=S)Nc2ccc(NC(=O)C(C)C)cc2)cc1[N+](=O)[O-] | 55.5% (active)
O=C(Nc1ccc2ccccc2c1)Nc1ccc2snnc2c1 | 142% (active)
CC(=O)c1c(C)[nH]c(C(=O)OCC(=O)Nc2sc3c(c2C#N)CCCC3)c1C | 25.9%
CCC(=O)Nc1ccc(C(=O)Nc2ccc3c(c2)C(=O)N(CC2CCCO2)C3=O)cc1 (stereo unspecified) | 58.2% (active)
Cc1[nH]n(C(N)=S)c(=O)c1N=Nc1ccc(Cl)cc1Cl | -9.96%
COc1ccc(CCNC(=S)N2CCN(S(=O)(=O)c3ccc(F)cc3)CC2)cc1 | 3.15%
COc1ccc(NC(=O)NCc2ccc3c(c2)OCO3)c(OC)c1 | 57% (active)
CCOC(=O)c1ccc(NC(=O)C2CC(=O)Nc3nc4ccccc4n32)cc1 (stereo unspecified) | 61% (active)
Cc1cccc(N(CC(=O)Nc2ccc(-c3nc4ccc(C)cc4s3)cc2)S(C)(=O)=O)c1 | 12.2%
CCOc1cccc(SCc2noc(C(=O)NC(C)C)c2C(=O)O)c1 | -11.1%
